Data reported in ChEMBL document CHEMBL1153554, “Mechanisms by which the G333D mutation in human immunodeficiency virus type 1 Reverse transcriptase facilitates dual resistance to zidovudine and lamivudine” (Antimicrob Agents Chemother, 2008).

Tests used:
[1] = target: Human immunodeficiency virus type 1 reverse transcriptase (Human immunodeficiency virus 1, UniProt Q72547, L210W/M184V/M41L/T215Y); experiment: Binding affinity to HIV1 LAI reverse transcriptase M41L/L210W/T215Y/M184V mutant
[2] = test system: Human immunodeficiency virus type 1 reverse transcriptase (Human immunodeficiency virus 1), Q72547 [M184V]; experiment: Ratio of Kpol to Kd for HIV1 LAI reverse transcriptase M184V mutant
Outline: (§1)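 Pre-steady-state rapid quench: 400 nM active-site RT and 40 nM ³²P-P20/T57 DNA T/P were preincubated in 50 mM Tris-HCl pH 7.5, 50 mM KCl, then mixed with nucleotide in the same buffer containing 20 mM MgCl₂. Quenched with 0.3 M EDTA from 10 ms to 30 min, run on urea-PAGE. kobs came from single-exponential fits; kpol and Kd came from a hyperbolic fit versus nucleotide concentration.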

[3] = test system: Human immunodeficiency virus 1; experiment: Ratio of Kpol to Kd for HIV1 LAI reverse transcriptase M41L/L210W/T215Y/M184V/G333D mutant; outline: as §1
[4] = target: Human immunodeficiency virus type 1 reverse transcriptase (Human immunodeficiency virus 1) (UniProt Q72547); experiment: Ratio of Kpol to Kd for wild type HIV1 LAI reverse transcriptase; outline: as §1
[5] = test system: Human immunodeficiency virus type 1 reverse transcriptase (Human immunodeficiency virus 1), Q72547 [M41L,L210W,T215Y]; experiment: Ratio of Kpol to Kd for HIV1 LAI reverse transcriptase M41L/L210W/T215Y mutant; outline: as §1
[6] = target: Human immunodeficiency virus type 1 reverse transcriptase (Human immunodeficiency virus 1, UniProt Q72547); experiment: Binding affinity to wild type HIV1 LAI reverse transcriptase
Outline: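 Bacterially expressed, purified RT, corrected for active-site concentration, preincubated at 400 nM with 40 nM 5′-³²P-labelled 20-nt DNA primer annealed to a 57-nt DNA template in 50 mM Tris-HCl pH 7.5, 50 mM KCl. It was then rapid-quench mixed 1:1 with nucleotide in the same buffer plus 20 mM MgCl₂. EDTA quench at 10 ms–30 min; urea-PAGE. k_obs fitted single-exponential; K_d from hyperbolic k_obs-versus-concentration fit.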

[7] = target: Human immunodeficiency virus type 1 reverse transcriptase (Human immunodeficiency virus 1, UniProt Q72547, M184V); experiment: Binding affinity to HIV1 LAI reverse transcriptase M184V mutant
[8] = target: Human immunodeficiency virus type 1 reverse transcriptase (Human immunodeficiency virus 1, UniProt Q72547, L210W/M41L/T215Y); experiment: Binding affinity to HIV1 LAI reverse transcriptase M41L/L210W/T215Y mutant
[9] = Binding affinity to HIV1 LAI reverse transcriptase M41L/L210W/T215Y/M184V/G333D mutant; parameters: species or system Human immunodeficiency virus 1
[10] = test system: Human immunodeficiency virus type 1 reverse transcriptase (Human immunodeficiency virus 1), Q72547 [M41L,L210W,T215Y,M184V]; experiment: Ratio of Kpol to Kd for HIV1 LAI reverse transcriptase M41L/L210W/T215Y/M184V mutant; outline: as §1
[11] = test system: Human immunodeficiency virus type 1 reverse transcriptase (Human immunodeficiency virus 1), Q72547 [M184V]; experiment: Resistance (selectivity ratio) of HIV1 LAI reverse transcriptase M184V mutant relative to wild type
[12] = test system: Human immunodeficiency virus type 1 reverse transcriptase (Human immunodeficiency virus 1), Q72547 [M41L,L210W,T215Y]; experiment: Binding affinity to HIV1 LAI reverse transcriptase M41L/L210W/T215Y mutant relative to wild type
[13] = test system: Human immunodeficiency virus type 1 reverse transcriptase (Human immunodeficiency virus 1), Q72547 [M41L,L210W,T215Y,M184V]; experiment: Binding affinity to HIV1 LAI reverse transcriptase M41L/L210W/T215Y/M184V mutant relative to wild type
[14] = test system: Human immunodeficiency virus 1; experiment: Binding affinity to HIV1 LAI reverse transcriptase M41L/L210W/T215Y/M184V/G333D mutant relative to wild type

Row | SMILES | Kd [1] [nM] | Ratio [2] | Ratio [3] | Ratio [4] | Ratio [5] | Kd [6] [nM] | Kd [7] [nM] | Kd [8] [nM] | Kd [9] [nM] | Ratio [10] | fold resistance [11] | fold change (FC) [12] | fold change (FC) [13] | fold change (FC) [14]
1 | Nc1ccn([C@H]2C[C@H](O)[C@@H](COP(=O)(O)OP(=O)(O)OP(=O)(O)O)O2)c(=O)n1 [DEOXYCYTIDINE TRIPHOSPHATE] | 2990 | 0.53 | 0.58 | 1.07 | 1.06 | 1140 | 2490 | 1230 | 2510 | 0.44 |  |  |  | 
2 | Cc1cn([C@H]2C[C@H](O)[C@@H](COP(=O)(O)OP(=O)(O)OP(=O)(O)O)O2)c(=O)[nH]c1=O [DEOXYTHYMIDINE_TRIPHOSPHATE] | 2650 |  |  |  |  | 2080 | 2850 | 1200 | 2900 |  |  |  |  | 
3 | Cc1cn([C@H]2C[C@H](N=[N+]=[N-])[C@@H](COP(=O)(O)OP(=O)(O)OP(=O)(O)O)O2)c(=O)[nH]c1=O [ZIDOVUDINE TRIPHOSPHATE] |  | 2.41 | 1.1 | 4.41 | 4.26 |  |  |  | 3810 | 1.3 | 1.13 | 1.14 | 1.76 | 1.81
